Laboratory results as given in ChEMBL document CHEMBL5058577, “EUbOPEN Chemogenomics Library 2 (Multiplex)” (2022).

System: Fibroblast
Assay: Multiplex assay against human fibroblast
Assay type: toxicity, cell-based
Method in brief: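 Cells stained live at seeding with Hoechst33342, BioTracker Green Microtubule Cytoskeleton Dye, MitoTracker Red and Annexin V Alexa Fluor 680 were imaged on a CQ1 microscope at 37°C and 5% CO2 after compound addition. Their classification by CellPathfinder machine-learning gating ran from Hoechst high-intensity objects versus normal cells, to healthy, pyknosed or fragmented nuclei among normal cells, to mitotic or apoptotic among pyknosed cells. Tubulin, mitochondrial-mass and membrane-permeability phenotypes are per cents of healthy-nucleus cells.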

[1] = 12 h, 1 µM, compound concentration 1 uM, replicate 1
[2] = 12 h, 1 µM, compound concentration 1 uM, replicate 2
[3] = 12 h, 10 µM, compound concentration 10 uM, replicate 1
[4] = 12 h, 10 µM, compound concentration 10 uM, replicate 2
[5] = 24 h, 1 µM, compound concentration 1 uM, replicate 1
[6] = 24 h, 1 µM, compound concentration 1 uM, replicate 2
[7] = 24 h, 10 µM, compound concentration 10 uM, replicate 1
[8] = 24 h, 10 µM, compound concentration 10 uM, replicate 2
[9] = 48 h, 1 µM, compound concentration 1 uM, replicate 1
[10] = 48 h, 1 µM, compound concentration 1 uM, replicate 2
[11] = 48 h, 10 µM, compound concentration 10 uM, replicate 1
[12] = 48 h, 10 µM, compound concentration 10 uM, replicate 2

## CC(C)COc1ccc(CNC(=O)N(Cc2ccc(F)cc2)C2CCN(C)CC2)cc1 [PIMAVANSERIN]
[1]
  Population Apoptotic (%): 65%
  Population Fragmented Nuclei (%): 24%
  Population Healthy Nuclei (%): 62%
  Population Hoechst High Intensity Objects (%): 0%
  Population Membrane Permeable-Phenotype (%): 0%
  Population Mitochondria Different-Phenotype (%): 12%
  Population Mitotic Cells (%): 34%
  Population Normal (%): 100%
  Population Pyknosed Nuclei (%): 12%
  Population Tubulin-Different-Phenotype (%): 35%
  Total Cell Count: 179
[2]
  Population Apoptotic (%): 61%
  Population Fragmented Nuclei (%): 40%
  Population Healthy Nuclei (%): 42%
  Population Hoechst High Intensity Objects (%): 1%
  Population Membrane Permeable-Phenotype (%): 7%
  Population Mitochondria Different-Phenotype (%): 4%
  Population Mitotic Cells (%): 38%
  Population Normal (%): 98%
  Population Pyknosed Nuclei (%): 16%
  Population Tubulin-Different-Phenotype (%): 82%
  Total Cell Count: 160
[3]
  Population Apoptotic (%): 56%
  Population Fragmented Nuclei (%): 18%
  Population Healthy Nuclei (%): 65%
  Population Hoechst High Intensity Objects (%): 1%
  Population Membrane Permeable-Phenotype (%): 0%
  Population Mitochondria Different-Phenotype (%): 42%
  Population Mitotic Cells (%): 43%
  Population Normal (%): 98%
  Population Pyknosed Nuclei (%): 16%
  Population Tubulin-Different-Phenotype (%): 93%
  Total Cell Count: 185
[4]
  Population Apoptotic (%): 51%
  Population Fragmented Nuclei (%): 31%
  Population Healthy Nuclei (%): 42%
  Population Hoechst High Intensity Objects (%): 4%
  Population Membrane Permeable-Phenotype (%): 2%
  Population Mitochondria Different-Phenotype (%): 32%
  Population Mitotic Cells (%): 48%
  Population Normal (%): 95%
  Population Pyknosed Nuclei (%): 26%
  Population Tubulin-Different-Phenotype (%): 81%
[5]
  Population Apoptotic (%): 60%
  Population Fragmented Nuclei (%): 21%
  Population Healthy Nuclei (%): 65%
  Population Hoechst High Intensity Objects (%): 2%
  Population Membrane Permeable-Phenotype (%): 1%
  Population Mitochondria Different-Phenotype (%): 5%
  Population Mitotic Cells (%): 39%
  Population Normal (%): 97%
  Population Pyknosed Nuclei (%): 12%
  Population Tubulin-Different-Phenotype (%): 47%
  Total Cell Count: 186
[6]
  Population Apoptotic (%): 52%
  Population Fragmented Nuclei (%): 39%
  Population Healthy Nuclei (%): 46%
  Population Membrane Permeable-Phenotype (%): 4%
  Population Mitochondria Different-Phenotype (%): 9%
  Population Mitotic Cells (%): 47%
  Population Pyknosed Nuclei (%): 13%
  Population Tubulin-Different-Phenotype (%): 76%
  Total Cell Count: 157
[7]
  Population Apoptotic (%): 83%
  Population Fragmented Nuclei (%): 13%
  Population Healthy Nuclei (%): 67%
  Population Hoechst High Intensity Objects (%): 4%
  Population Membrane Permeable-Phenotype (%): 0%
  Population Mitochondria Different-Phenotype (%): 41%
  Population Mitotic Cells (%): 16%
  Population Normal (%): 95%
  Population Pyknosed Nuclei (%): 18%
  Population Tubulin-Different-Phenotype (%): 92%
  Total Cell Count: 170
[8]
  Population Apoptotic (%): 69%
  Population Fragmented Nuclei (%): 27%
  Population Healthy Nuclei (%): 50%
  Population Hoechst High Intensity Objects (%): 8%
  Population Membrane Permeable-Phenotype (%): 3%
  Population Mitochondria Different-Phenotype (%): 38%
  Population Mitotic Cells (%): 30%
  Population Normal (%): 91%
  Population Pyknosed Nuclei (%): 21%
  Population Tubulin-Different-Phenotype (%): 96%
  Total Cell Count: 167
[9]
  Population Apoptotic (%): 88%
  Population Fragmented Nuclei (%): 27%
  Population Healthy Nuclei (%): 62%
  Population Hoechst High Intensity Objects (%): 3%
  Population Membrane Permeable-Phenotype (%): 1%
  Population Mitochondria Different-Phenotype (%): 3%
  Population Mitotic Cells (%): 11%
  Population Normal (%): 96%
  Population Pyknosed Nuclei (%): 9%
  Population Tubulin-Different-Phenotype (%): 45%
  Total Cell Count: 204
[10]
  Population Apoptotic (%): 52%
  Population Fragmented Nuclei (%): 44%
  Population Healthy Nuclei (%): 44%
  Population Hoechst High Intensity Objects (%): 5%
  Population Membrane Permeable-Phenotype (%): 4%
  Population Mitochondria Different-Phenotype (%): 12%
  Population Mitotic Cells (%): 47%
  Population Normal (%): 94%
  Population Pyknosed Nuclei (%): 10%
  Population Tubulin-Different-Phenotype (%): 64%
  Total Cell Count: 167
[11]
  Population Apoptotic (%): 92%
  Population Fragmented Nuclei (%): 15%
  Population Healthy Nuclei (%): 67%
  Population Hoechst High Intensity Objects (%): 12%
  Population Membrane Permeable-Phenotype (%): 0%
  Population Mitochondria Different-Phenotype (%): 44%
  Population Mitotic Cells (%): 8%
  Population Normal (%): 87%
  Population Pyknosed Nuclei (%): 17%
  Population Tubulin-Different-Phenotype (%): 91%
  Total Cell Count: 163
[12]
  Population Apoptotic (%): 75%
  Population Fragmented Nuclei (%): 30%
  Population Healthy Nuclei (%): 53%
  Population Hoechst High Intensity Objects (%): 6%
  Population Membrane Permeable-Phenotype (%): 3%
  Population Mitochondria Different-Phenotype (%): 41%
  Population Mitotic Cells (%): 25%
  Population Normal (%): 93%
  Population Pyknosed Nuclei (%): 16%
  Population Tubulin-Different-Phenotype (%): 92%
  Total Cell Count: 159
